Data as given in ChEMBL document CHEMBL2062399, “Design, synthesis, and structure-activity relationships of a series of 2-Ar-8-methyl-5-alkylaminoquinolines as novel CRF₁ receptor antagonists” (Bioorg Med Chem Lett, 2012).

Experiments:
[1] = target: T1, Corticotropin-releasing factor receptor 1 (Homo sapiens, UniProt P34998); test: Displacement of [125I]-CRF from human CRF1 receptor expressed in HEK293 cells after 2 hrs; type: cell-based
T1 sequence (P34998 whole entry): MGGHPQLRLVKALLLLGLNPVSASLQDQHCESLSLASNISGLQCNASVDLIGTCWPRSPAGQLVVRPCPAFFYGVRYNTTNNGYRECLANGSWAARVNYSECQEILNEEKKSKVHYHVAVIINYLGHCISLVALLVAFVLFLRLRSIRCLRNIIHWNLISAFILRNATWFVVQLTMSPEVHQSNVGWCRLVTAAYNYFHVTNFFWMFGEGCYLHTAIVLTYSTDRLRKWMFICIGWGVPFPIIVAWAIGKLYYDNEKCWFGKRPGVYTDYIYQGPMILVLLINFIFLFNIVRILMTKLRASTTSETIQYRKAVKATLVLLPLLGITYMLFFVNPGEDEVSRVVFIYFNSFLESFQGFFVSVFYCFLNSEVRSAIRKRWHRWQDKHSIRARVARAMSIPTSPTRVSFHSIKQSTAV
How it was run: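 Scintillation proximity assay with HEK293 membranes expressing human CRF1 (5 µg/well), WGA-coated SPA beads and 0.1 nM [125I] human/rat CRF. Buffer pH 7.0 with 10 mM MgCl2, 2 mM EGTA, 1.5% BSA and protease inhibitors. Nonspecific binding with 0.4 µM unlabeled sauvagine. Incubated over 2 h at room temperature, then centrifuged and counted. Specific binding taken as % of total, IC50 from concentration-response curve.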

[2] = target: T1, Corticotropin-releasing factor receptor 1; test: Antagonist activity at human CRF1 receptor expressed in HEK293 cells assessed as inhibition of CRF-stimulated intracellular cAMP accumulation after 30 mins by enzyme immunoassay; type: functional, cell-based
How it was run: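 HEK293 cells stably expressing human CRF1, seeded at 5×10^4 cells/well in DMEM with 0.1% FBS and 1 mM IBMX. After 30 min preincubation, compound added for 30 min at 37 °C, then 1 nM human/rat CRF for 30 min at 37 °C. Lysed cAMP measured by EIA, basal subtracted, expressed as % of total production. IC50 from concentration-response curve.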

Rattus norvegicus = test: Inhibition of CRF-induced fecal pellet output in rat at 10 mg/kg, po administered 1 hr before CRF challenge by measuring decrease in fecal weight after 4 hrs; type: functional; conditions: Feces
How it was run: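 Rats dosed orally at 10 mg/kg 1 h before intravenous CRF (10 µg/kg). Fecal weight measured 4 h after CRF injection and compared with the vehicle + CRF group. 6–7 rats/group, mean ± S.E.M., unpaired t test.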

| SMILES | IC50 [1] [nM] | IC50 [2] [nM] | inhibition in vivo at 10 mg/kg (Rattus norvegicus) [%] |
| --- | --- | --- | --- |
| COCCNc1ccc(C)c2nc(-c3c(OC)cc(COC)cc3OC)c(C)cc12 | > 1000 | – | – |
| COCc1cc(OC)c(-c2nc3c(C)ccc(N(CC4CC4)CC4CC4)c3cc2C)c(OC)c1 | 88 | 46 | 53 |
| CCCN(CCC)c1ccc(CC)c2nc(-c3c(OC)cc(COC)cc3OC)c(C)cc12 | 115 | 375 | – |
| COCc1cc(OC)c(-c2nc3c(C)ccc(N(CC4CCOCC4)CC4CC4)c3cc2C)c(OC)c1 | 286 | – | – |
| CCN(CC)c1ccc(C)c2nc(-c3c(OC)cc(COC)cc3OC)c(Cl)cc12 | 81 | 45 | – |
| CCCN(CCC)c1cccc2nc(-c3c(OC)cc(COC)cc3OC)c(C)cc12 | 276 | 97 | – |
| CCCN(CCC)c1ccc(C)c2nc(Oc3c(OC)cc(COC)cc3OC)c(C)cc12 | > 1000 | – | – |
| COCc1cc(OC)c(-c2nc3c(C)ccc(N(CC4CC4)C4CCOCC4)c3cc2C)c(OC)c1 | 246 | – | – |
| CCN(CC)c1ccc(C)c2nc(-c3c(OC)cc(COC)cc3OC)ccc12 | 184 | 381 | – |

Continued, in another order:

| IC50 [1] [nM] | IC50 [2] [nM] | SMILES | inhibition in vivo at 10 mg/kg (Rattus norvegicus) [%] |
| --- | --- | --- | --- |
| 109 | 23 | CCN(CCOC)c1ccc(C)c2nc(-c3c(OC)cc(COC)cc3OC)c(C)cc12 | – |
| 88 | 70 | CCCN(CCC)c1ccc(C)c2nc(-c3c(OC)cc(COC)cc3OC)c(C)cc12 | 64 |
| 89 | 174 | COCCN(C)c1ccc(C)c2nc(-c3c(OC)cc(COC)cc3OC)c(C)cc12 | – |
| 79 | 24 | CCN(CC)c1ccc(C)c2nc(-c3c(OC)cc(COC)cc3OC)c(C)cc12 | 63 |
| 144 | 131 | CCN(CC)c1ccc(C)c2nc(-c3c(OC)cc(COC)cc3OC)c(F)cc12 | – |
| 212 | > 1000 | COCc1cc(OC)c(-c2nc3c(C)ccc(N(C)C)c3cc2C)c(OC)c1 | – |
| > 1000 | – | CCC(CC)Nc1ccc(C)c2nc(-c3c(OC)cc(COC)cc3OC)c(C)cc12 | – |
